Compound activity deposited in PubChem BioAssay by several laboratories.
UPR XBP1 act: activators of adaptive XBP1 UPR arm, primary screen, cell-based, CHO-XBP1 luciferase reporter, luminescence, uHTS. AID 463104, 2010. IRE1-XBP1 UPR activation; percent of tunicamycin response, DMSO as zero. hit rate 0.33% among 330,000. activation, % at 20 µM;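 active means versus positive control, 20 µM dose yields 30% or more activation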;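 further: 100% = tunicamycin at 10 µg/mL and 0% = DMSO only wells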
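assay system = CHO-XBP1 luciferase reporter cells | amount = 1000 cells/well | buffer or medium = F12 plus 10% FBS | compound dosing = single point, 20 µM final compound, 1% DMSO | incubation = 16-18 h cell attachment at 37 °C, then 6 h compound exposure | detection = Steady-Glo luminescence read | controls = tunicamycin 10 µg/mL and vehicle-only wells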
UPR CHOP act: activators of apoptotic CHOP UPR arm, primary screen, cell-based, CHO-CHOP luciferase reporter, luminescence, uHTS; UPR activation; percent of tunicamycin response over DMSO baseline; AID 449763, 2010; activation, % at 10 µM; hit rate 0.34% among 330,000;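 active means at 10 µM dose, activation of 40% or more, normalized to positive control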;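 further: 100% = tunicamycin at 10 µg/mL and 0% = DMSO alone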
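assay system = CHO CHOP reporter cells | amount = 500 CHO-CHOP cells per well | buffer or medium = F12 with 10% FBS | incubation = 16-18 h cell attachment, then 6 h compound exposure, 37 °C | detection = luminescence read with Steady-Glo | read-out = percent activation relative to tunicamycin control | controls = tunicamycin high control, DMSO low control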
CHOP inhibitor: inhibitors of CHOP promoter induction, primary screen, cell-based, unfolded protein response, luciferase reporter; hit rate 3.8% among 220,000; inhibition, % at 10 µM; AID 2732, 2010; CHO-K1 CHOP-promoter luciferase, tunicamycin-induced, 15-18 h;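 active means compounds that reduced the stress-induced luciferase reporter signal by more than about 70% of percent inhibition, limit read from the data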;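 further: 0% = tunicamycin plus vehicle and 100% = wells without tunicamycin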
PvdQ inh: P. aeruginosa PvdQ acylase inhibitors, primary screen, biochemical, fluorescence, plate reader and imaging, single point; purified PvdQ acylase; hit rate 0.063% among 340,000; inhibition, % at 10 µM; PvdQ acylase [Pseudomonas aeruginosa LESB58]; in the data active means inhibition above about 30%, passing the limit was not always enough;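 further: 0% = vehicle neutral wells and 100% = reference inhibitor wells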
CHOP confirm: retest of CHOP induction inhibitors, confirmation, cell-based. shares compounds with CHOP inhibitor. CHO-CHOP promoter luciferase reporter, tunicamycin-induced, luminescence. inhibition, % at 10 µM. hit rate 45% among 2,100. AID 504437, 2011;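 active means mean of three repeat readings of reporter signal inhibition above a set limit, cut at about 70% in these data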;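 further: 0% = tunicamycin plus vehicle and 100% = wells lacking tunicamycin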
* hit, by the source's call; . = no result shown. Shown is part of a subset that was picked to be rich in hits.

SMILES	UPR XBP1 act	UPR CHOP act	CHOP inhibitor	PvdQ inh	CHOP confirm
O=S(=O)(/N=C(/Sc1ccccc1)c1ccccc1)c1ccccc1	5	4	112*	6	60
CCOc1ccc(C2OC(=O)Cc3cc(OC)c(OC)cc32)cc1 (centres undefined)	-1	0	63	-10	.
Brc1ccc(CSc2nnc(Cc3c[nH]c4ccccc34)o2)cc1	-1	-1	103*	11	12
Cc1ccccc1/C=N/Nc1ccnc2cc(Cl)ccc12	.	.	107*	-10	88*
Cc1ccc(C(=O)Oc2oc(-c3ccco3)nc2C=Nc2ccccc2)cc1	.	.	102*	.	-24
COc1ccc(CNC(=O)CN(C)S(=O)(=O)c2ccc3c(c2)c(=O)n(C)c(=O)n3C)cc1	-3	2	.	-3	.
CCOC(=O)c1[nH]c2ccc(OC)cc2c1NC(=O)/C=C/c1ccc2c(c1)OCO2	2	4	102*	-10	-17
Cc1ccc(C(=O)/C=C\C(=O)c2ccc(C)cc2)cc1	.	.	102*	-12	-55
Nc1ccc(N2CCCCCC2)cc1	3	38	.	.	128*
O=C(CN(C(=O)CNC(=O)c1cccs1)c1cccc(F)c1)NC1CCCC1	-2	1	.	-1	.
O=C(O)CSC1=NC(=Nc2ccc(Cl)cc2)C2(CCCCC2)N1c1cccc(C(=O)O)c1	-1	0	15	-15	.
CCc1ccc(-c2cc(C(=O)N/N=C/c3ccccn3)[nH]n2)cc1	9	3	40	-7	.
Cc1ccc(-c2csc3nc4c5ccccc5c(NCCCN(C)C)nn4c(=O)c23)cc1	13	2	102*	-3	-305
COc1cccc(-c2cc(C(=O)Nc3c(C)nn(Cc4ccccc4)c3C)no2)c1	-2	4	30	-10	.
COC(=O)c1cc(OC)c(OC)cc1NCC(=O)Nc1ccc(C)cc1	-1	2	10	-7	.
CCCC(=O)Nc1cccc(-c2nc3cc(C)c(C)cc3o2)c1	1	6	105*	-7	-15
COc1ccc2[nH]c(=O)c(CN(C3CCCCC3)C(c3nnnn3Cc3ccco3)C(C)C)cc2c1 (centres undefined)	-2	-7	102*	-1	52
Cc1ccc(-c2cc(C(=O)Nc3ccc(S(=O)(=O)N4CC(C)OC(C)C4)cc3)[nH]n2)c(O)c1 (centres undefined)	-3	1	-10	-8	.
Cc1nonc1NC(=O)CSc1nc(C23CC4CC(CC(C4)C2)C3)nc2ccccc12	-1	0	100*	-2	-2
NS(=O)(=O)c1ccc(NC(=O)COC(=O)c2cn(-c3ccccc3)nc2-c2ccccc2)cc1	27	4	97*	-4	-1
CC(=O)Nc1ccc(NC(=O)C(C)OC(=O)CCc2c[nH]c3ccccc23)cc1 (centres undefined)	-3	1	.	-12	.
COc1cc(/C=N\Nc2nc3ccccc3[nH]2)cc(OC)c1OC	-1	0	6	7	.
Cc1ccc(/C=N/NC(=O)CSCc2ccc(Cl)cc2)cc1	2	0	110*	-6	89*
COc1ccccc1N1CCN(CCCCNS(=O)(=O)c2cccc3c(N(C)C)cccc23)CC1	.	.	-5	.	.
CCCCCCCCCCCCCCCC[n+]1cccc2ccccc21	23	36	106*	7	120*
SMILES	UPR XBP1 act	UPR CHOP act	CHOP inhibitor	PvdQ inh	CHOP confirm
O=C(/C=C/c1cccc(Cl)c1)c1nc2ccccc2[nH]1	26	12	102*	-7	-123
O=C(NC(=S)Nc1ccc2oc(-c3cccnc3)nc2c1)c1cccc(Cl)c1	1	5	99*	4	8
CC1(C)C2CCC1(C)C(OCC[N+](C)(C)CC(=O)OC1CCCCC1)C2 (centres undefined)	3	-2	15	-2	.
Cc1nn(Cc2c(Cl)cccc2Cl)c(C)c1NC(=O)c1cnn2c(C(F)F)cc(-c3ccccc3)nc12	11	16	52	-15	.
O=C(O)C(Cc1ccc(OS(=O)(=O)Cc2ccccc2)cc1)NS(=O)(=O)Cc1ccccc1 (centres undefined)	.	.	.	7	.
Cc1ccc(NCC(=O)N/N=C\C(Br)=C\c2ccccc2)cc1	-3	1	110*	-6	10
COc1ccc(CNC(=O)c2sccc2-c2ccccc2)cc1OC	-6	0	.	-14	.
Cc1ccc(C(=O)NCC(=O)OCC(=O)Nc2ncc(C(F)(F)F)cc2Cl)cc1	0	1	-1	-16	.
CN(C)/C=C/C(=O)c1cc(F)cc(C(F)(F)F)c1	0	0	12	-6	.
